Active and inactive are the calls of the source.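 The calls were made as follows: active = toxic dose divided by the dose restoring drug killing exceeds 10, where toxic dose is under 15 µM; inactive = the rest.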
System: Jurkat/DNR + daunorubicin, trypan blue viability, 3 d
Experiment: daunorubicin sensitization of ABCB1 resistant cells, SAR follow-up, cell-based, Jurkat/DNR, trypan blue viability, SAR set 2 (AID 504476)
Conditions: for CC50: measured here: TD50 toxicity without chemotherapeutic
Method in brief: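 System: Daunorubicin-resistant Jurkat/DNR cells; Input: 100,000 cells per mL; Dosing: test compound spanning 3 logs, 1 to 100 µM; Times: 3 days exposure; Signal: trypan blue counts by microscopy.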

## COc1cccc(-c2cc(N3CCN(C(=O)c4ccoc4)CC3)n3nc(-c4ccccc4)cc3n2)c1
  EC50: 0.18 µM (inactive)
  CC50: 5.7 µM

## COc1ccccc1-c1cc(N2CCN(C(=O)c3ccoc3)CC2)n2nc(-c3ccccc3)cc2n1
  EC50: 0.17 µM (inactive)
  CC50: 3.7 µM

## Cc1ccc(-c2cc3nc(-c4ccco4)cc(N4CCN(Cc5ccoc5)CC4)n3n2)cc1
  EC50: 0.35 µM (inactive)
  CC50: 12.5 µM

## O=C(c1ccoc1)N1CCN(c2cc(-c3ccoc3)nc3cc(-c4ccccc4)nn23)CC1
  EC50: 0.42 µM (inactive)
  CC50: 7.3 µM

## O=C(c1ccoc1)N1CCN(c2cc(-c3ccco3)nc3cc(-c4ccco4)nn23)CC1
  EC50: 0.19 µM (inactive)
  CC50: 1.93 µM

## CC(=O)N1CCN(c2cc(-c3ccco3)nc3cc(-c4cccc(Cl)c4)nn23)CC1
  EC50: 0.08 µM
  CC50: 17.6 µM

## CC(=O)N1CCN(c2cc(-c3ccco3)nc3cc(-c4ccccc4)nn23)CC1
  EC50: 0.19 µM (inactive)
  CC50: 10.1 µM

## COc1ccc(-c2cc3nc(-c4ccco4)cc(N4CCN(C(=O)c5ccoc5)CC4)n3n2)cc1
  EC50: 5.77 µM
  CC50: > 100 µM

## COc1cccc(-c2cc3nc(-c4ccco4)cc(N4CCN(C(C)=O)CC4)n3n2)c1
  EC50: 0.32 µM
  CC50: 49.3 µM

## O=C(c1ccoc1)N1CCCN(c2cc(-c3ccco3)nc3cc(-c4ccccc4)nn23)C1
  EC50: 0.35 µM (inactive)
  CC50: 12 µM

From PubChem BioAssay AID504476 (NMMLSC, 2011)
